Measured values taken from ChEMBL document CHEMBL3745639, “Structure-activity relationships for lipoprotein lipase agonists that lower plasma triglycerides in vivo” (Eur J Med Chem, 2015).
≈ marks a conversion by molar mass, not a printed value. Calls of active or inactive are those of the source. Unless noted, no cut-off for these calls is given here.

What was measured:
[1] = Stability of the compound in human plasma after 4 hrs at 37 degC by mass spectrometric analysis; format: ADME, cell-free; details: read-out: Stability
Method in brief: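 Plasma test solution (pooled human plasma, typically 10 μM compound) held at 37 °C for 4 h, matching the dialysis time. A reference sample was frozen immediately. Proteins precipitated with methanol containing warfarin, then LC-MS/MS. Stability expressed on a relative basis.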

[2] = Half life in human plasma after 24 hrs; format: ADME, cell-free
[3] = Apparent permeability across basolateral to apical side in human Caco2 cells at 10 uM after 15 to 60 mins; format: ADME, cell-based; details: Caco-2
[4] = Efflux ratio of apparent permeability from basolateral to apical over apical to basolateral side in human Caco2 cells at 10 uM after 15 to 60 mins; format: ADME, cell-based; details: Caco-2
[5] = molecular target: T1, Lipoprotein lipase (Bos taurus) (UniProt P11151); experiment: Induction of bovine LPL stabilization using intralipid as substrate at 25 uM preincubated for 10 mins with human recombinant ANGPTL4 followed by substrate addition measured after 45 mins relative to control
T1 sequence (whole entry): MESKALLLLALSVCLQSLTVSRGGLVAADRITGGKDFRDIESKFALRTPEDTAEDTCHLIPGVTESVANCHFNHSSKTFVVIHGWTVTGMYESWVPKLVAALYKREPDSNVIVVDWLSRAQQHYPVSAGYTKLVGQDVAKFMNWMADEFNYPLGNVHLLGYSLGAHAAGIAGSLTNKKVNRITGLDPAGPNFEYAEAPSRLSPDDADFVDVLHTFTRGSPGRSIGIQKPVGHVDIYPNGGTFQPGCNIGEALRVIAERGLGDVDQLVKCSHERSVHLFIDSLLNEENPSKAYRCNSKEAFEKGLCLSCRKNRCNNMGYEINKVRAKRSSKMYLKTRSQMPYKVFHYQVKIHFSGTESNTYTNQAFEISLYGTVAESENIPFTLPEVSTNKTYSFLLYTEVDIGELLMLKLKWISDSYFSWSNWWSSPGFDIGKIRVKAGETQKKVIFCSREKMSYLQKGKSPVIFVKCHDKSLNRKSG
Method in brief: (§1)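 Compound in DMSO in buffer (50 mM potassium phosphate pH 7.4, 0.15 M NaCl, 0.01% Triton X-100), with human ANGPTL4 N-terminal fragment (aa 26-184, 75 nM final) and bovine LPL (15 nM final). Preincubated 10 min at 25 °C with shaking. Stopped after 45 min with 2.5% Triton X-100, and NEFA measured enzymatically. Activity normalised between DMSO+LPL+ANGPTL4 (0%) and DMSO+LPL (100%).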

[6] = molecular target: T1, Lipoprotein lipase (Bos taurus); experiment: Induction of bovine LPL stabilization using intralipid as substrate at 12.5 uM preincubated for 10 mins with human recombinant ANGPTL4 followed by substrate addition measured after 45 mins relative to control; method in brief: as §1
[7] = molecular target: T1, Lipoprotein lipase (Bos taurus); experiment: Induction of bovine LPL stabilization using intralipid as substrate at 3.12 uM preincubated for 10 mins with human recombinant ANGPTL4 followed by substrate addition measured after 45 mins relative to control; method in brief: as §1
[8] = molecular target: T1, Lipoprotein lipase (Bos taurus); experiment: Induction of bovine LPL stabilization using intralipid as substrate at 6.25 uM preincubated for 10 mins with human recombinant ANGPTL4 followed by substrate addition measured after 45 mins relative to control; method in brief: as §1
Lipoprotein lipase = molecular target: T2, Lipoprotein lipase (Bos taurus, UniProt P11151); experiment: Induction of bovine LPL stabilization using intralipid as substrate preincubated for 10 mins with human recombinant ANGPTL4 followed by substrate addition measured after 45 mins relative to control; method in brief: as §1
T2 sequence (P11151 whole entry): T1 sequence (whole entry)

[9] = Apparent permeability across apical to basolateral side in human Caco2 cells at 10 uM after 15 to 60 mins; format: ADME, cell-based; details: Caco-2
Method in brief: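 Caco-2 monolayers washed with pre-warmed HBSS, then donor solution applied. Transport run with apical pH 6.5 and basolateral pH 7.4. Monolayer integrity checked by TEER and by mannitol permeability. Papp derived from transport rates.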

[10] = Kinetic aqueous solubility of the compound in PBS at pH 7.4 after 2 hrs by LC-MS/MS analysis; format: physicochemical; details: read-out: Kinetic_solubility
Method in brief: (§2)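 Kinetic solubility from a 10 mM DMSO stock diluted 1:100 (1% DMSO, maximum detectable 0.1 mM) into PBS pH 7.4 or HCl-adjusted PBS at about pH 1.2. Incubated at 37 °C for 2 h in sealed glass vials, centrifuged at 10000 x g, 37 °C, 20 min, then LC-MS/MS.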

Mus musculus = experiment: Hypolipidemic activity in C57B16/J mouse assessed as reduction in plasma triglyceride level at 10 mg/kg, ip qd administered for 4 days followed by olive oil injection through oral gavage one hour post last dose measured at 180 mins; format: functional, organism-based
Method in brief: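 Female C57B16/J mice, 8-9 weeks, about 18 g, n = 8/group. Given 10 mg/kg i.p. once daily for 4 days, 0.5 ml in PBS pH 7.4 with 3% DMSO and 0.2% Triton X-100. Fasted 8 h before the last dose, then 0.2 ml oral olive oil gavage 1 h after it. Tail-vein EDTA plasma taken at baseline and every 60 min to 180 min. TG measured enzymatically, reported as mean ± SD.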

[11] = Intrinsic clearance in human hepatocytes assessed per 10^6 cells at 1 uM after 10 to 60 mins by LC-MS/MS analysis in presence of NADPH; format: ADME, cell-based, Hepatocyte; details: read-out: CLH
Method in brief: (§3)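 Freshly isolated human hepatocytes (0.5 x 10⁶ cells/ml) in Williams medium E with compound at 1 μM. Reaction started by adding cells. Sampled at 0, 10, 30 and 60 min in duplicate, quenched with acetonitrile containing warfarin, then LC-MS/MS.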

[12] = Intrinsic clearance in human liver microsomes at 1 uM after 5 to 40 mins by LC-MS/MS analysis in presence of NADPH; format: ADME; details: read-out: CLH
Method in brief: (§4)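 Pooled liver microsomes (0.5 mg/ml) with compound at 1 μM in 0.1 M phosphate buffer pH 7.4. Reaction started with NADPH 1 mM. Sampled at 0, 5, 15 and 40 min in duplicate, quenched with acetonitrile containing warfarin, then LC-MS/MS.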

[13] = Kinetic aqueous solubility of the compound in PBS at pH 1.2 after 2 hrs by LC-Ms analysis; format: physicochemical; details: read-out: Kinetic_solubility; method in brief: as §2
[14] = Half life in human hepatocytes at 1 uM; format: ADME, cell-based, Hepatocyte; method in brief: as §3
[15] = Fraction unbound in human plasma at 10 uM after 4 hrs by rapid equilibrium dialysis method; format: ADME, cell-free
Method in brief: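 Rapid equilibrium dialysis of pooled human plasma from two male and two female non-smoking donors. Compound typically 10 μM final, dialysed against isotonic phosphate buffer pH 7.4 at 37 °C for 4 h with rapid rotation. Proteins precipitated with methanol containing warfarin internal standard, then both compartments analysed by LC-MS/MS.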

[16] = Half life in human liver microsomes at 1 uM; format: ADME; method in brief: as §4

SMILES | remaining at 4 h [1] | half-life [2] | Papp B→A at 10 µM [3] | efflux ratio at 10 µM [4] | Activity [5] | Activity [6] | Activity [7] | Activity [8] | EC50 (Lipoprotein lipase) | Papp A→B at 10 µM [9] | solubility kinetic at 2 h [10] | Activity (Mus musculus) | hepatocyte CLint at 1 µM [11] | microsomal CLint at 1 µM [12] | solubility kinetic at 2 h [13] | half-life at 1 µM [14] | Fu [15] | half-life at 1 µM [16]
Cc1ccc(NC(=O)c2cc(N3C(=O)c4ccc(C(=O)O)cc4C3=O)ccc2N2CCCCC2)cc1 | 2% | 1.5 h | 31 ×10⁻⁶ cm/s | 2.7 | 93.8% | 90% | inactive | inactive | 6.6 µM | 12 ×10⁻⁶ cm/s | 80 µM (≈ 38.7 µg/mL) | inactive | – | – | – | – | – | –
Cc1ccc(NC(=O)c2cc(-c3cc4cc(C(=O)O)ccc4o3)ccc2N2CCCCC2)cc1 | 93% | – | 1.8 ×10⁻⁶ cm/s | 1.5 | 67.9% | 76% | inactive | 49.8% | – | 1.2 ×10⁻⁶ cm/s | < 2 µM | Active | 35 µL/min/1e6 cells | < 17 µL/min/mg | 7 µM (≈ 3.18 µg/mL) | 0.667 h | < 0.01% | > 1.33 h
